We go through 17 compounds from ChEMBL document CHEMBL2440035, “Azetidines and spiro azetidines as novel P2 units in hepatitis C virus NS3 protease inhibitors” (Bioorg Med Chem Lett, 2013).

For orientation: CC50 means the concentration that lowers cell viability or growth by half. The EC50 is the concentration giving half of the maximal effect. What is called EC90 is the concentration needed for an effect of 90%. In general, IC50 refers to the concentration at which inhibition is half-maximal. What is called IC90 is the concentration at which the effect reaches the 90% level.

The subject of data set [1] is CCRF-CEM. Briefly: Cytotoxicity against human CEM cells. It counts as cell-based. The method, boiled down:
(§1)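 Cytotoxicity was profiled in three cell types: primary human peripheral blood mononuclear (PBM) cells, CEM (a human T-cell-derived line) and Vero (African green monkey kidney epithelial cells).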

Data set [2] relates to Hepatitis C virus. Briefly: Antiviral activity against Hepatitis C virus infected in human HuH7 cells assessed as viral RNA replication. In kind it is functional, organism-based, Hepacivirus hominis. As to conditions: Huh-7. The gist of the method:
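Subgenomic HCV replicon in Huh7 cells; inhibition of HCV RNA replication measured by extraction and amplification of HCV RNA. Each concentration run in triplicate and reported as mean; EC50 derived.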

The subject of data set [3] is PBMC. Briefly: Cytotoxicity against human PBMC. In kind it is cell-based. The gist of the method:
as §1

Data set [4] deals with Vero. The data set can be described thus: Cytotoxicity against african green monkey Vero cells. It counts as cell-based. As to conditions: chlorocebus sabaeus. The gist of the method:
as §1

Data set [5] concerns Huh-7. The data set can be described thus: Cytotoxicity against human HuH7 cells. It counts as cell-based. The method, boiled down:
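Huh7 cytotoxicity measured together with the replicon antiviral assay, by extraction and amplification of ribosomal RNA. Each concentration run in triplicate and reported as mean.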

In data set [6] the test system is Hepatitis C virus. The data set can be described thus: Inhibition of Hepatitis C virus genotype 1b NS3/4A protease V36M mutant. The arrangement: species or system Hepatitis C virus subtype 1b. The method, boiled down:
(§2)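 Panel of genotype 1b NS3 protease enzymes (wild type and mutants). IC50 and IC90 are averages ± standard error from 2 independent assays. Fold change versus wild type given in parentheses.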

Data set [7] concerns the target Prothrombin (Homo sapiens, UniProt P00734). Briefly: Inhibition of human thrombin.
In data set [8] the test system is Hepatitis C virus. The data set can be described thus: Inhibition of Hepatitis C virus genotype 1b NS3/4A protease R155K mutant. More on the design: species or system Hepatitis C virus subtype 1b. The method, boiled down: as §2
Data set [9] has as its target Plasminogen (Homo sapiens, UniProt P00747). The data set can be described thus: Inhibition of human plasmin.
Data set [10] concerns Hepatitis C virus. The data set can be described thus: Inhibition of Hepatitis C virus genotype 1b wild type NS3/4A protease. More on the design: species or system Hepatitis C virus subtype 1b. The gist of the method: as §2
Data set [11] deals with Hepatitis C virus. Briefly: Inhibition of Hepatitis C virus genotype 1b NS3/4A protease A156S mutant. The arrangement: species or system Hepatitis C virus subtype 1b. The method, boiled down:
as §2

In data set [12] the target is T1, Neutrophil elastase (Homo sapiens) (UniProt P08246).
T1 sequence (whole entry): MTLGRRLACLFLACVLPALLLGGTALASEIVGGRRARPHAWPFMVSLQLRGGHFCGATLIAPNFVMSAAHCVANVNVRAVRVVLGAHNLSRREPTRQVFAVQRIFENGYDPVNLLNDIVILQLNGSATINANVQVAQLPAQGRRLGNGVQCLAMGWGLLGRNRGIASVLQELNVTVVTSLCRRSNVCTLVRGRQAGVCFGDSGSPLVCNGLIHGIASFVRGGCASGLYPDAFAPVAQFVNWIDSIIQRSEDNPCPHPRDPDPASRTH
Briefly: (§3) Inhibition of human neutrophil elastase.

Data set [13] concerns the target T2, Neutrophil elastase (Homo sapiens, UniProt P08246).
T2 sequence (P08246 whole entry): T1 sequence (whole entry)
Described as §3.

For data set [14], the system named is Hepatitis C virus. Briefly: Inhibition of Hepatitis C virus genotype 1b NS3/4A protease D168V mutant. The arrangement: species or system Hepatitis C virus subtype 1b. The gist of the method: as §2
Data set [15] deals with Hepatitis C virus. Briefly: Inhibition of Hepatitis C virus genotype 1b NS3/4A protease D168A mutant. More on the design: species or system Hepatitis C virus subtype 1b. The method, boiled down: as §2
Data set [16] deals with Hepatitis C virus. Briefly: Inhibition of Hepatitis C virus genotype 1b NS3/4A protease A156T mutant. The arrangement: species or system Hepatitis C virus subtype 1b. The method, boiled down: as §2
Data set [17] relates to Hepatitis C virus. Briefly: Inhibition of Hepatitis C virus genotype 1b NS3/4A protease V170A mutant. The arrangement: species or system Hepatitis C virus subtype 1b. The method, boiled down:
as §2

The target of data set [18] is Cathepsin S (Homo sapiens, UniProt P25774). The data set can be described thus: Inhibition of human cathepsin S.

Sequence of Plasminogen (P00747 97-580 limits assumed): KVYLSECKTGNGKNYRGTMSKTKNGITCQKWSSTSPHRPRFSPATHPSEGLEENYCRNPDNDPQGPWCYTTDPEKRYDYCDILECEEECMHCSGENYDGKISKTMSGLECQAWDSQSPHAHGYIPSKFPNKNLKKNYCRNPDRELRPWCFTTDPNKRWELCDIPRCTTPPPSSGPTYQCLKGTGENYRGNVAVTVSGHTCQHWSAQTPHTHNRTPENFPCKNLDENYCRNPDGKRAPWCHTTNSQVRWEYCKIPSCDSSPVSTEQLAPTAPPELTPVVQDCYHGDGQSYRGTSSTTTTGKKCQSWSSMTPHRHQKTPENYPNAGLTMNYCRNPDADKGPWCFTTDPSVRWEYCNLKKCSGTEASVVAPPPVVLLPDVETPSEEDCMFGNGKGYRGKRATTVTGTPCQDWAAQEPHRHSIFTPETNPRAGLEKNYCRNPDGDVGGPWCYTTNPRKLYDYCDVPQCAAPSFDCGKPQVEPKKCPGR
Sequence of Plasminogen (P00747 581-810 limits assumed): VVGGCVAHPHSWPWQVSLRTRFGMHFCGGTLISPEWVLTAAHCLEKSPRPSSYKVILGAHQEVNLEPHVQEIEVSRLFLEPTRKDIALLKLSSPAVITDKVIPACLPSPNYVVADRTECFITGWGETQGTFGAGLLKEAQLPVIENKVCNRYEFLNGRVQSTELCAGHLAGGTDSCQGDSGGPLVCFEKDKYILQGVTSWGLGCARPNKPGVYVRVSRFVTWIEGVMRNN

For `CCCC(NC(=O)C1N(C(=O)[C@@H](NC(=O)[C@@H](NC(=O)c2cnccn2)C2CCCCC2)C(C)(C)C)CC12Cc1ccccc1C2)C(=O)C(=O)NC1CC1` (stereo partly specified), the 50% cytotoxic concentration (CC50) in [1] was 72 µM; in [3] it was over 100 µM; in [4], over 100 µM; in data set [5], over 10 µM. For the same compound, the EC50 in [2] was over 10 µM. In addition, the concentration for an effect of 90% (EC90) in [2] was over 10 µM.
Consider `CCCC(NC(=O)C1CCN1C(=O)[C@@H](NC(=O)[C@@H](NC(=O)c1cnccn1)C1CCCCC1)C(C)(C)C)C(=O)C(=O)NC1CC1` (stereo partly specified), for which the cytotoxic concentration (CC50) was over 100 µM in data set [1], over 100 µM in data set [3], over 100 µM in data set [4] and over 10 µM in data set [5]. Besides, in data set [2], the concentration giving a half-maximal response (EC50) is over 10 µM. Also, the 90% effect concentration (EC90) in data set [2] was over 10 µM.
For the compound `CCCC(NC(=O)C1N(C(=O)[C@@H](NC(=O)[C@@H](NC(=O)c2cnccn2)C2CCCCC2)C(C)(C)C)CC12CCCCC2)C(=O)C(=O)NCCF` (stereo partly specified), the half-maximal cytotoxic concentration (CC50) in data set [1] was 5.4 µM; in data set [3], 32 µM; in [4], 21 µM; in data set [5] it was over 10 µM. Also, in data set [2], the concentration for a half-maximal effect (EC50) is 5.4 µM. The EC90 in data set [2] turned out to be 9.7 µM.
As for `CCCC(NC(=O)C1N(C(=O)[C@@H](NC(=O)NC(C)(C)C)C(C)(C)C)CC12Cc1ccccc1C2)C(=O)C(=O)NC1CC1` (stereo partly specified), the EC50 in [2] came to 13 µM. In data set [2], the EC90 was 31 µM. Moreover, the values for the half-maximal cytotoxic concentration (CC50) in [3], in data set [4] and in [5] were over 100 µM, over 100 µM and 27 µM, respectively.
As for `CC(C)(C)[C@H](NC(=O)[C@@H](NC(=O)c1cnccn1)C1CCCCC1)C(=O)N1CC2(Cc3ccccc3C2)C1C(=O)NC(CC1CCC1)C(=O)C(=O)NC1CC1` (stereo partly specified), the CC50 in [1] is 43 µM; in data set [3], 29 µM; in [4], over 100 µM. The EC50 in data set [2] was 0.7 µM. In addition, the EC90 in data set [2] stood at 1 µM.
Consider `CCCC(NC(=O)C1CCN1C(=O)[C@@H](NC(=O)[C@@H](NC(=O)c1cnccn1)C1CCCCC1)C(C)(C)C)C(=O)C(=O)NCCF` (stereo partly specified), for which the CC50 is 52 µM in data set [1], 80 µM in data set [3], over 100 µM in [4] and over 10 µM in data set [5]. The EC50 in [2] is over 10 µM. Further, in data set [2], the 90% effect concentration (EC90) was over 10 µM.
As for `CCCC(NC(=O)C1N(C(=O)[C@@H](NC(=O)NC2CCCCC2)C(C)(C)C)CC12Cc1ccccc1C2)C(=O)C(=O)NC1CC1` (stereo partly specified), the 50% effective concentration (EC50) in [2] stood at 8.9 µM. In addition, the EC90 in data set [2] was 30 µM. The CC50 in data set [3] amounted to 30 µM; in data set [4], 44 µM; in [5], 8.2 µM.
On to `CC(C)(C)NC(=O)N[C@H](C(=O)N1C[C@H]2[C@@H]([C@H]1C(=O)NC(CC1CCC1)C(=O)C(N)=O)C2(C)C)C(C)(C)C` (stereo partly specified) [BOCEPREVIR], for which the concentration for an effect of 90% (EC90) was 5.6 µM in data set [6]; 4.8 µM in [8]; 0.03 µM in data set [2]; 1 µM in [10]; at least 100 µM in data set [11]; 0.9 µM in data set [14]. Moreover, the values for the concentration for an effect of 90% (EC90) in data set [15], in data set [16] and in [17] were 4.7 µM, over 100 µM and 7.7 µM, respectively. The CC50 was over 100 µM in data set [1], over 100 µM in data set [3], over 100 µM in data set [4] and over 10 µM in [5]. Further, the IC50 is under 1 µM in [7], over 100 µM in [9], at least 100 µM in data set [13] and over 100 µM in data set [18]. Moreover, the IC90 in data set [7] was under 1.4 µM; in [9], over 100 µM; in [12], over 100 µM; in data set [18], over 100 µM. In addition, in data set [2], the 50% effective concentration (EC50) was found to be 0.01 µM.
`CCCC(NC(=O)C1CCN1C(=O)[C@@H](NC(=O)[C@@H](NC(=O)c1cnccn1)C1CCCCC1)C(C)(C)C)C(=O)C(=O)NCCOC` (stereo partly specified): the CC50 in data set [1] is 38 µM; in [3], over 100 µM; in [4], over 100 µM; in [5], over 10 µM. Moreover, in data set [2], the concentration for a half-maximal effect (EC50) was over 10 µM. Further, the 90% effect concentration (EC90) in data set [2] is over 10 µM.
In the case of `CCCC(NC(=O)C1N(C(=O)[C@@H](NC(=O)Nc2ccc(OC)cc2)C(C)(C)C)CC12Cc1ccccc1C2)C(=O)C(=O)NC1CC1` (stereo partly specified), the EC50 in data set [2] was over 10 µM. In data set [2], the EC90 is over 10 µM. The results for the CC50 in [3], in [4] and in data set [5] were 22 µM, 43 µM and over 10 µM, respectively.
In the case of `CCCC(NC(=O)C1N(C(=O)[C@@H](NC(=O)NC2CCCC2)C(C)(C)C)CC12Cc1ccccc1C2)C(=O)C(=O)NC1CC1` (stereo partly specified), in data set [2], the EC50 was over 10 µM. Besides, the EC90 in data set [2] was over 10 µM. The cytotoxic concentration (CC50) in data set [3] was over 100 µM; in data set [4], 95 µM; in data set [5], over 10 µM.
For the compound `CCCC(NC(=O)C1N(C(=O)[C@@H](NC(=O)C2CCCCC2)C(C)(C)C)CC12Cc1ccccc1C2)C(=O)C(=O)NC1CC1` (stereo partly specified), the half-maximal cytotoxic concentration (CC50) in [1] was determined as 22 µM; in [3] it was 31 µM; in data set [4], 43 µM; in data set [5], 10 µM. In addition, the EC50 in data set [2] was over 10 µM. Moreover, the EC90 in data set [2] was over 10 µM.
With `CC(C)(C)[C@H](NC(=O)NC1CCCCC1)C(=O)N1CC2(Cc3ccccc3C2)C1C(=O)NC(CC1CCC1)C(=O)C(=O)NC1CC1` (stereo partly specified), the 50% cytotoxic concentration (CC50) was found to be 15 µM in [1], 15 µM in data set [3], 26 µM in data set [4] and 5.5 µM in data set [5]. Also, the 50% effective concentration (EC50) in data set [2] stood at 5.8 µM. Further, the EC90 in data set [2] is 9.8 µM.
As for `CCCC(NC(=O)C1N(C(=O)[C@@H](NC(=O)CC(C)(C)C)C(C)(C)C)CC12Cc1ccccc1C2)C(=O)C(=O)NC1CC1` (stereo partly specified), the CC50 in [1] is 35 µM; in [3] it was 44 µM; in data set [4] it was 46 µM; in data set [5], over 10 µM. The EC50 in data set [2] is over 10 µM. The concentration for an effect of 90% (EC90) in [2] is over 10 µM.
Take `CC(C)(C)[C@H](NC(=O)[C@@H](NC(=O)c1cnccn1)C1CCCCC1)C(=O)N1CC2(Cc3ccccc3C2)C1C(=O)NC(CC1CC1)C(=O)C(=O)NC1CC1` (stereo partly specified): the CC50 was 14 µM in data set [1], 12 µM in [3] and over 100 µM in data set [4]. In addition, the EC50 in data set [2] was determined as 0.8 µM. Further, the concentration for an effect of 90% (EC90) in [2] was found to be 1.5 µM.
Regarding `CCCC(NC(=O)C1N(C(=O)[C@@H](NC(=O)Nc2ccccc2)C(C)(C)C)CC12Cc1ccccc1C2)C(=O)C(=O)NC1CC1` (stereo partly specified), in data set [2], the 50% effective concentration (EC50) is over 10 µM. Also, the EC90 in data set [2] is over 10 µM. Also, the values for the 50% cytotoxic concentration (CC50) in data set [3], in data set [4] and in [5] were 15 µM, 46 µM and over 10 µM, respectively.
With `C=CCNC(=O)C(=O)C(CCC)NC(=O)C1CCN1C(=O)[C@@H](NC(=O)[C@@H](NC(=O)c1cnccn1)C1CCCCC1)C(C)(C)C` (stereo partly specified), the CC50 in data set [1] is 30 µM; in [3], 27 µM; in [4], over 100 µM; in data set [5] it was over 10 µM. Also, the EC50 in [2] is over 10 µM. In data set [2], the concentration for an effect of 90% (EC90) is over 10 µM.
